Screening results as filed in PubChem BioAssay.
ZTA counter: blocks Epstein-Barr virus ZTA, an EBNA-1 counter-screen; P03206; ZTA-DNA binding, fluorescence polarization; inhibition, % at 11 µM; 0.15% of 320,000 active; in the data active means inhibition above about 33%
EBNA-1 inhibitor: EBNA-1 DNA-binding inhibitors, primary screen, biochemical, fluorescence polarization; 0.34% of 300,000 active; inhibition, % at 14.8 µM; in the data active means inhibition above about 28%
GPR7 antag: GPR7 receptor antagonists, primary screen, cell-based, fluorescence, single concentration; Neuropeptides B/W receptor type 1 (Homo sapiens), P48145; GPR7-expressing cells, fluorescence antagonist assay; inhibition, % at 4.4 µM; 1.1% of 290,000 active; AID 1861, 2009; in the data active means inhibition above about 16%, passing the limit was not always enough;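 further: cells stimulated with the agonist NPW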
Target sequence (P48145 whole entry, looked up): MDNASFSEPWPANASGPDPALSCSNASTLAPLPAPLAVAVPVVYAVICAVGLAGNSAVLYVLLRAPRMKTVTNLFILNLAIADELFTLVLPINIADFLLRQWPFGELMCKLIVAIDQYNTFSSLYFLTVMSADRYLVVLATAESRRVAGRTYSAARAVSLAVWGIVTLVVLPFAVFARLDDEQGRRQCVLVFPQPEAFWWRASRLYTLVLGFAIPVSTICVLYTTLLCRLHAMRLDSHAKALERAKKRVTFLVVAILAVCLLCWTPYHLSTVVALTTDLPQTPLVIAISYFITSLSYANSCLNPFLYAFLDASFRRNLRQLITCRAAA
HCV NS3 hel inh: inhibitors of HCV NS3 helicase, primary screen, biochemical, Cy5 molecular beacon fluorescence; NS3 helicase DNA unwinding; inhibition, % at 10.9 µM; 0.56% of 290,000 active;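 active means inhibition above the mean of all tested compounds plus 3 SD, set per campaign, cut at about 35% in these data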
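test system = hepatitis C virus NS3 helicase domain fragment enzyme | reagent = annealed dual-labelled DNA beacon duplex, ATP-started | times = 1 h at 25 °C | detection = Cy5 fluorescence, 0 and 60 min reads | read-out basis = percent inhibition from t60/t0 fluorescence ratio | control set = DMSO and thioflavine S | replication = one well per compound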
core dimer inh: inhibitors of HCV core protein dimerization, primary screen, biochemical, TR-FRET, high-throughput; TR-FRET GST/Flag-core106 dimerization, 1536-well; inhibition, % at 5 µM; 0.33% of 300,000 active;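 active means inhibition above the mean of all tested compounds plus 3 SD, set per screening campaign, cut at about 45% in these data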
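assay system = GST-tagged and Flag-tagged HCV core protein residues 1-106 | controls = unlabelled core106 and no-GST-core106 wells | incubation = compound-protein-antibody incubation 4 h at 22.5 °C | probe or stimulus = Eu donor and XL665 acceptor anti-tag antibodies | read-out = % inhibition based on acceptor/donor emission ratio | signal = TR-FRET 671 and 617 nm emission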
EBV gp42 block: Epstein-Barr virus gp42 inhibitors, primary screen, biochemical, uHTS, fluorescence polarization | Fluorescence polarization binding assay, mP read-out | inhibition, % (tested at 21.74 µM) | 0.42% of 220,000 active; in the data active means inhibition above about 50%
EBNA-1 inh conf: EBNA-1 DNA-binding inhibitors, retest, confirmation, biochemical, fluorescence polarization, triplicate. shares compounds with EBNA-1 inhibitor. Recombinant EBNA-1 DBD, Cy5-DNA fluorescence polarization. inhibition, % at 14.8 µM. 35% of 830 active. AID 2292, 2010;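 active means mean inhibition across replicates above a set limit taken from the earlier primary screen, cut at about 28% in these data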
ZTA counter trip: EBV Zta DNA binding inhibitors, counter-screen for EBNA-1 inhibitor project, biochemical, fluorescence polarization, triplicate; shares compounds with EBNA-1 inhibitor; Zta-ZRE DNA binding, Cy5 fluorescence polarization; inhibition, % at 11.1 µM; 830 tested, under 10 active; AID 2328, 2010;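 active means mean inhibition over triplicates above a set limit taken from the primary EBNA-1 screen, cut at about 37% in these data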;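 further: purified full length Zta protein with Cy5 labeled ZRE DNA probe; inhibitors lower polarization by freeing the labeled DNA probe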
A number is an active result. Rows were chosen to be rich in hits. Some 2.3% of all compounds tested hit in one or more screens of this group.

What do the screens show for `O=C1COc2ccc(C(=O)COC(=O)C3CCN(S(=O)(=O)c4cccs4)CC3)cc2N1`?
ZTA counter: inactive; EBNA-1 inhibitor: 34.8; GPR7 antag: inactive; HCV NS3 hel inh: inactive; core dimer inh: inactive; EBV gp42 block: inactive; EBNA-1 inh conf: inactive; ZTA counter trip: inactive

What do the screens show for `COc1cc(NC(=O)COC(=O)/C=C/c2ccccc2Cl)cc(OC)c1`?
ZTA counter: inactive; EBNA-1 inhibitor: 68.9; GPR7 antag: inactive; HCV NS3 hel inh: inactive; core dimer inh: inactive; EBV gp42 block: inactive; EBNA-1 inh conf: 29.8; ZTA counter trip: inactive

Results for COc1ccc(C(=O)NC2CCCc3ccccc32)c(OC)c1OC (centres undefined) ?
ZTA counter: inactive; EBNA-1 inhibitor: inactive; GPR7 antag: inactive; HCV NS3 hel inh: inactive; core dimer inh: inactive

How did COc1ccc(N2CSC3=C(C#N)C(c4cc(OC)ccc4OC)CC(=O)N3C2)c(OC)c1 (centres undefined) do in these assays?
ZTA counter: inactive; EBNA-1 inhibitor: inactive; GPR7 antag: inactive; HCV NS3 hel inh: inactive; core dimer inh: inactive; EBV gp42 block: inactive

How did COCCN1Cc2cccc(C(=O)Nc3ccc(C)cc3)c2C1=O do in these assays?
ZTA counter: inactive; EBNA-1 inhibitor: inactive; GPR7 antag: inactive; HCV NS3 hel inh: inactive; core dimer inh: inactive; EBV gp42 block: inactive

How did COc1ccc(CNC(=S)Nc2ccccc2)cc1 do in these assays?
ZTA counter: inactive; EBNA-1 inhibitor: inactive; GPR7 antag: inactive; HCV NS3 hel inh: inactive; core dimer inh: inactive

How did COc1ccc(/C=C/C(=O)Nc2ccccc2C(F)(F)F)cc1 do in these assays?
ZTA counter: inactive; EBNA-1 inhibitor: 32.5; GPR7 antag: inactive; HCV NS3 hel inh: inactive; core dimer inh: inactive; EBV gp42 block: inactive; EBNA-1 inh conf: inactive; ZTA counter trip: inactive

Results for COc1ccc2c(c1)c(CC(=O)Nc1cccc(S(N)(=O)=O)c1)c(C)n2C(=O)c1ccc(Cl)cc1 ?
ZTA counter: inactive; EBNA-1 inhibitor: 36.8; GPR7 antag: inactive; HCV NS3 hel inh: inactive; core dimer inh: inactive; EBV gp42 block: inactive; EBNA-1 inh conf: inactive; ZTA counter trip: inactive

How did COc1ccc2nc3sc(C(=O)NCc4cccs4)c(N)c3cc2c1 do in these assays?
ZTA counter: inactive; EBNA-1 inhibitor: 31.3; GPR7 antag: inactive; HCV NS3 hel inh: inactive; core dimer inh: inactive; EBV gp42 block: inactive; EBNA-1 inh conf: inactive; ZTA counter trip: inactive

Results for CCOc1ccc(N=C2NC(=O)C(CC(=O)Nc3ccc(OC)cc3)S2)cc1 (centres undefined) ?
ZTA counter: inactive; EBNA-1 inhibitor: 33.3; GPR7 antag: inactive; HCV NS3 hel inh: inactive; core dimer inh: inactive; EBV gp42 block: inactive; EBNA-1 inh conf: 28.9; ZTA counter trip: inactive

How did c1ccc(-c2nnc(-c3ccccc3)c(-c3c[nH]c4ccccc34)n2)cc1 do in these assays?
ZTA counter: inactive; EBNA-1 inhibitor: inactive; GPR7 antag: inactive; HCV NS3 hel inh: inactive; core dimer inh: inactive; EBV gp42 block: inactive

What do the screens show for `CCOC(=O)CN(C(=O)CSc1nnc2c(n1)[nH]c1ccccc12)c1ccccc1`?
ZTA counter: inactive; EBNA-1 inhibitor: 40.4; GPR7 antag: inactive; HCV NS3 hel inh: inactive; core dimer inh: inactive; EBV gp42 block: inactive; EBNA-1 inh conf: inactive; ZTA counter trip: inactive

What do the screens show for `Cc1ccccc1Nc1nc(N)nc(CSc2nc3ccccc3c(=O)n2CCCO)n1`?
ZTA counter: inactive; EBNA-1 inhibitor: 42.2; GPR7 antag: inactive; HCV NS3 hel inh: inactive; core dimer inh: inactive; EBV gp42 block: inactive; EBNA-1 inh conf: inactive; ZTA counter trip: inactive

Results for COc1ccc(C)cc1N(C(=O)c1ccco1)C(C(=O)NC1CCCC1)c1ccc(N2CCOCC2)cc1 (centres undefined) ?
ZTA counter: inactive; EBNA-1 inhibitor: inactive; GPR7 antag: inactive; HCV NS3 hel inh: inactive; core dimer inh: inactive
